We go through four molecules from article PMC4863959 (Dalton transactions (Cambridge, England : 2003), 2016).

As a reminder, the IC50 is the concentration that inhibits the measured activity by half.

One series concerns bovine Capthesin B. The settings on record: read-out: bovine Cathepsin B IC50; cited from earlier work.
Another series deals with plasmid (pBR322) DNA. Nature of the series: Electrophoresis mobility shift assay with plasmid DNA. Type of series: binding.
Series [1] can be described thus: Stability in solution by 1H-NMR spectroscopy. The format is physicochemical. The settings on record: D2O, PBS-D2O or neat DMSO-d6.
Series [2] relates to human breast adenocarcinoma cell line MCF7. Nature of the series: Cytotoxicity, MTT assay, MCF-7 cells. The format is cell-based. The settings on record: read-out: IC50 MCF-7, 24h incubation. The method, boiled down:
(§1)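 Cells were kindly donated by a university culture unit. They were grown in DMEM with 10% FBS and 1% penicillin/streptomycin/amphotericin B at 37°C and 5% CO2. Monolayers (~5×10^4) were grown 72 h, then exposed 24 h to test compound (0–100 μM; diluted from fresh DMSO stock; final DMSO ≤0.6% v/v). MTT was added for 3.5 h, formazan dissolved in DMSO, and A570 read (690 nm background). IC50 is mean ±SE of three experiments, triplicate microcultures.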

In series [3] the test system is human cervical carcinoma cell line HeLa. Nature of the series: Cytotoxicity, MTT assay, HeLa cells. As to conditions: read-out: IC50 HeLa, 24h incubation, 1% DMSO stock diluted with medium. The format is cell-based. In outline:
as §1

Series [4] addresses Human serum albumin (HSA) (Homo sapiens, UniProt P02768). Nature of the series: HSA tryptophan fluorescence quenching. The settings on record: HSA 10 μM, complex 10–100 μM. The format is binding. In outline:
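HSA (10 μM) in phosphate buffer (pH 7.4) received ten successive additions from an 8 mM DMSO stock of test compound, giving final 10–100 μM. Trp emission was recorded at room temperature, 300–450 nm, excitation 295 nm, 240 s after each addition. Compound, buffer and DMSO fluorescence were negligible. Data were fitted to F0/F = 1 + KSV[Q].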

Series [5] has as its system non-tumorigenic human embryonic kidney cells HEK-293T. Nature of the series: Cytotoxicity, XTT assay, HEK-293T cells. The format is cell-based. The settings on record: read-out: IC50 HEK-239T, 24h incubation. In outline: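 Cells were maintained in DMEM with 100 U/mL penicillin, 100 μg/mL streptomycin and 10% FBS, humidified, 37°C, 5% CO2/[…]. Seeding was 5×10^3 cells/well in phenol red-free, antibiotic-free DMEM with 10% FBS and 2 mM L-glutamine, grown 24 h. Test compound (final 0.1–50 μM) was given for 24 h or 48 h. XTT (final 0.3 mg/mL) ran 4 h, read at 450 nm. Survival was taken as treated/untreated absorbance. IC50 is mean ±SE of three experiments, triplicate microcultures.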

For a further series, the system named is MDA-MB-231 cells. Nature of the series: ApoTox-Glo Triplex assay. Type of series: cell-based, human. As to conditions: 10.7 μM, 24 h.
The subject of series [6] is human breast adenocarcinoma MDA-MB 231 cell line. Nature of the series: Cytotoxicity, XTT assay, MDA-MB-231 cells. Type of series: cell-based. The settings on record: read-out: IC50 MDA-MB-231, 24h incubation. The method, boiled down:
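Cells kept adherent in DMEM with penicillin/streptomycin and 10% FBS (37°C, 5% CO2/[…]). Seeded at 5×10^3 cells/well in phenol red-free, antibiotic-free DMEM with 10% FBS and 2 mM L-glutamine, and grown 24 h. Test compound added at 0.1–50 μM final for 24 h. XTT added at 0.3 mg/mL final for 4 h, then A450 read. Survival is the treated/untreated absorbance ratio. IC50 given as mean (±SE) of three independent experiments, triplicate microcultures per concentration.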

Series [7] deals with human colon adenocarcinoma cell line HT-29. Nature of the series: Cytotoxicity, MTT assay, HT-29 cells. Type of series: cell-based. The settings on record: read-out: IC50 HT-29, 24h incubation. The method, boiled down:
as §1
In general terms: Formazan colour is commonly taken as a measure of viable cells.

Chain of Human serum albumin (HSA) (P02768 25-609): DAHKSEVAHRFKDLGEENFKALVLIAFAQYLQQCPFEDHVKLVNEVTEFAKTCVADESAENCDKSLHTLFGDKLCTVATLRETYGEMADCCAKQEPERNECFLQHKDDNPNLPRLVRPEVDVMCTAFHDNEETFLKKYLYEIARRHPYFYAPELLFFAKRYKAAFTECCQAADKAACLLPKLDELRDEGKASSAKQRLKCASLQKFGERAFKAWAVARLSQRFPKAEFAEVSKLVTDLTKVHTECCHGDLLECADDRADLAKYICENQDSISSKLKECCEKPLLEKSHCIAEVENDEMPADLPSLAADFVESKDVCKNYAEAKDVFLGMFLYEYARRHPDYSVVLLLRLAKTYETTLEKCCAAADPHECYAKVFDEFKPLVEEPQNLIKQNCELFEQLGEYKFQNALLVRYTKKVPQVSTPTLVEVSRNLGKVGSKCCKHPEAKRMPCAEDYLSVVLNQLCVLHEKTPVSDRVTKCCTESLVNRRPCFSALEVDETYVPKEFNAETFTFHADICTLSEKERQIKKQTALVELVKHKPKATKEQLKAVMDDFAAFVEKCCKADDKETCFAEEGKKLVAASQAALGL

In the case of `Cc1ccc(C(C)C)cc1.[Cl][Ru]([Cl])[PH]12CN3CN(CN(C3)C1)C2` [RAPTA-C], in the series with bovine Capthesin B, the IC50 was 2.5 µM.
In the case of `Cc1ccccc1.[Cl][Ru]([Cl])[PH]12CN3CN(CN(C3)C1)C2` [RAPTA-T], in the series with bovine Capthesin B, the IC50 was 1.5 µM.
On to `N.N.[Cl][Pt][Cl]` [cisplatin, cis-diamminedichloroplatinum (II), reference compound], for which, in the series on plasmid (pBR322) DNA (37°C, 20 h, Tris/HCl buffer, drug/DNA ratio up to 2.0), the “effect on electrophoretic mobility of plasmid DNA” value was “both increase and decrease the mobility of the OC and the CCC forms”.
In the case of “G1-[[NCPh(o-N)Ru(η^6-p-cymene)Cl]Cl]4 [Compound 17]”, the “stability by 1H-NMR over 72 hours” value in series [1] is “did not observe changes”. For the same molecule, the IC50 in series [2] was found to be 6.9 ± 0.5 µM; in series [3], 8.1 ± 0.4 µM; in [5], 10.7 µM; in [6] it was 6.1 ± 1 µM; in series [7] it was 5.6 ± 0.1 µM. Also, the “shape of Stern-Volmer plot F0/F versus [Q]” value in series [4] is reported as “positive deviation”. Further, the “interaction with plasmid DNA at acidic, neutral and basic pH” value with plasmid (pBR322) DNA (metal/DNAbp ratio 2.0, pH 6, 7 and 8) was “do not interact with plasmid (pBR322) DNA”. In the series with MDA-MB-231 cells, this molecule displayed a necrotic cells of 27%. The “reduction of MDA-MB-231 viability” value in the series with MDA-MB-231 cells is reported as “ca. 58%”. Also, the “treated cells remaining viable” value in the series on MDA-MB-231 cells was found to be 42%. In the series with MDA-MB-231 cells (caspase-3/-7 activity), the apoptotic cells came out at 16%.
